Source: ChEMBL document CHEMBL1124611, “Synthesis and antitubercular activity of N-(2-naphthyl)glycine hydrazide analogues” (J Med Chem, 1989)

Columns and labels:
Type in all cases: functional, organism-based
[1] = system: Mycobacterium tuberculosis; assay: Ability to inhibit 100%growth against Mycobacterium tuberculosis H37Rv in Youman's medium with 10% bovine serum
How it was run: (§1)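 H37Rv from a 14-day Youman's culture was inoculated as a loopful floated on Youman's medium with 10% (v/v) freshly prepared bovine serum. The medium held a range of compound concentrations. Controls held medium or ethylene glycol. Tubes were sealed and held at 37 °C. Growth was compared with controls and scored at 21 days.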

[2] = system: Mycobacterium tuberculosis; assay: Ability to inhibit 100%growth against Mycobacterium tuberculosis H37Rv in Youman's medium
How it was run: (§2)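 M. tuberculosis H37Rv was kept on Petrik's solid medium. A 3-mm loopful of a 14-day culture grown in Youman's medium was floated on 5.0 mL of Youman's (nonprotein) medium holding a range of compound concentrations diluted from stocks. Controls held medium or ethylene glycol. Tubes were sealed with paraffin and held at 37 °C. Growth was compared with controls weekly and scored at 21 days, in triplicate.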

[3] = system: Mycobacterium tuberculosis; assay: Ability to inhibit partial growth (50+/-10%) against Mycobacterium tuberculosis H37Rv in Youman's medium; how it was run: as §2
[4] = system: Mycobacterium tuberculosis; assay: Ability to inhibit partial growth (50+/-10%) against Mycobacterium tuberculosis H37Rv in Youman's medium with 10% bovine serum; how it was run: as §1
[5] = system: Mycobacterium tuberculosis; assay: Ability to inhibit partial growth (50+/-10%) against Mycobacterium tuberculosis strain no: 312 in Youman's medium
How it was run: (§3)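 Clinical isolates (INH-resistant nos. 22443 and 312; streptomycin-resistant no. 14029) were kept on Lowenstein-Jensen or Petrik's medium, then moved to Youman's medium. 14-day cultures were inoculated into tubes holding a range of compound concentrations in Youman's medium. Controls held medium, ethylene glycol, INH and streptomycin. Tubes were sealed with paraffin and held at 37 °C for 4 weeks. Growth was compared with controls weekly and scored at 28 days, in triplicate.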

[6] = system: Mycobacterium tuberculosis; assay: Ability to inhibit partial growth (50+/-10%) against Mycobacterium tuberculosis strain no: 22443 in Youman's medium; how it was run: as §3
[7] = system: Mycobacterium tuberculosis; assay: Ability to inhibit 100%growth against Mycobacterium tuberculosis strain no: 22443 in Youman's medium.; how it was run: as §3
[8] = system: Mycobacterium tuberculosis; assay: Ability to inhibit 100%growth against Mycobacterium tuberculosis strain no: 312 in Youman's medium.; how it was run: as §3
[9] = system: Mycobacterium tuberculosis; assay: Ability to inhibit 100% growth against Mycobacterium tuberculosis strain no :14029; how it was run: as §3
[10] = system: Mycobacterium tuberculosis; assay: Ability to inhibit partial growth (50+/-10%) against Mycobacterium tuberculosis strain no: 14029 in Youman's medium; how it was run: as §3

SMILES	Concentration [1]	Concentration [2]	Concentration [3]	Concentration [4]	Concentration [5]	Concentration [6]	Concentration [7]	Concentration [8]	Concentration [9]	Concentration [10]
CC(CC(=O)NN)Nc1ccc2ncccc2c1 (stereo unspecified)	150 µg/mL	100 µg/mL	50 µg/mL	100 µg/mL						
CC(Nc1ccc2ccccc2c1)C(=O)NN (stereo unspecified)	50 µg/mL	1 µg/mL	0.5 µg/mL	10 µg/mL						
O=C(CNc1ccc2ccccc2c1)N/N=C/c1ccncc1	100 µg/mL	1 µg/mL	0.5 µg/mL	10 µg/mL						
O=C(O)CNc1ccc2ncccc2c1	100 µg/mL	100 µg/mL	10 µg/mL	50 µg/mL						
NNC(=O)CNc1ccc2ccccc2c1	50 µg/mL	1 µg/mL	0.5 µg/mL	10 µg/mL						
NNC(=O)c1ccncc1	1 µg/mL	1 µg/mL	0.1 µg/mL	0.5 µg/mL	50 µg/mL	100 µg/mL	150 µg/mL	100 µg/mL		
CC(CC(=O)NN)Nc1ccc2ccccc2c1 (stereo unspecified)	100 µg/mL	10 µg/mL	5 µg/mL	50 µg/mL						
O=C(O)CNc1ccc2ccccc2c1		1000 µg/mL	100 µg/mL							
CN[C@@H]1[C@H](O[C@H]2[C@H](O[C@H]3[C@H](O)[C@@H](O)[C@H](N=C(N)N)[C@@H](O)[C@@H]3N=C(N)N)O[C@@H](C)[C@]2(O)C=O)O[C@@H](CO)[C@H](O)[C@H]1O									2500 µg/mL	1000 µg/mL
NNC(=O)CNc1ccc2ncccc2c1	100 µg/mL	100 µg/mL	25 µg/mL	50 µg/mL						
COc1ccc2cc(NC(C)C(=O)NN)ccc2c1 (stereo unspecified)	100 µg/mL	50 µg/mL	10 µg/mL	50 µg/mL						
CN(CC(=O)NN)c1ccc2ccccc2c1	50 µg/mL	10 µg/mL	2 µg/mL	10 µg/mL						
COc1ccc2cc(NCC(=O)NN)ccc2c1	50 µg/mL	10 µg/mL	5 µg/mL	10 µg/mL						
CN(CC(=O)N/N=C/c1ccncc1)c1ccc2ccccc2c1	100 µg/mL	10 µg/mL	1 µg/mL	10 µg/mL						
